procasp3 activ: activators of human procaspase-3. hit rate 0.11% among 330,000. P42574. recombinant procaspase-3 D3A, Ac-DEVD-pNA absorbance 405 nm. activation, % at 8.5 µM. AID 463141;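 active = activation above the mean of all tested compounds plus 3 SD, cut at about 21% in these data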;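 note: 0% = DMSO alone and 100% = DMSO wells spiked with extra 5 µM PC-3 D3A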
Target sequence (P42574 whole entry D9A/D28A/D175A): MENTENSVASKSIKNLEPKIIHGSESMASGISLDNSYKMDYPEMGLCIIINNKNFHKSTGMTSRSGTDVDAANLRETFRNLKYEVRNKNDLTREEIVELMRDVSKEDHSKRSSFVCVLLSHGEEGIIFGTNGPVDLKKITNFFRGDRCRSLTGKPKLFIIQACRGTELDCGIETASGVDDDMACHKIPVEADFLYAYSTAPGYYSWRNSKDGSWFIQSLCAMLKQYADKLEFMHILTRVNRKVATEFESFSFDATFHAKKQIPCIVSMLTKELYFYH
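assay system = Procaspase-3 D3A mutant | signal = absorbance at 405 nm, 0 and 120 min | times = 1 h preincubation plus 2 h reaction at 25 °C | repeats = single replicate | read-out = % activation between DMSO and enzyme-spiked controls | medium = Zinc-free HEPES saline buffer with Triton X-100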
PolyA inhibitor: yeast polyadenylation inhibition. S. cerevisiae SKY197-pL101 polyadenylation reporter, beta-gal luminescence; efflux-impaired pdr1/pdr3 knockout yeast; score 100 = 6 SD above DMSO. activity score, % at 12 µM. hit rate 0.02% among 300,000. AID 1875;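 active = lowest replicate activity score at least 50, where 100 means six control SD above control mean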;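 note: yeast exposed to compound for 9 h at 30 °C; higher score means more reporter readthrough which indicates perturbed polyadenylation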
AHR activator: activates the human aryl hydrocarbon receptor. P35869. AHR-responsive luciferase reporter cells, luminescence. activation, % at 5 µM. hit rate 2.5% among 320,000; in the data active = activation above about 47%;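 note: 0% = vehicle wells and 100% = reference agonist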
procasp7 counter: activates human procaspase-7, counter-screen for procaspase-3 activators | activation, % at 8.5 µM | recombinant procaspase-7, Ac-DEVD-pNA absorbance 405 nm; D23A/D198A/D206A triple mutant, cannot self-cleave; scale: DMSO 0, 5 µM enzyme 100 | hit rate 0.093% among 330,000;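 active = percent activation above the screen-wide mean plus 3 SD, cut at about 25% in these data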
Target sequence (P55210 whole entry D23A/D198A/D206A): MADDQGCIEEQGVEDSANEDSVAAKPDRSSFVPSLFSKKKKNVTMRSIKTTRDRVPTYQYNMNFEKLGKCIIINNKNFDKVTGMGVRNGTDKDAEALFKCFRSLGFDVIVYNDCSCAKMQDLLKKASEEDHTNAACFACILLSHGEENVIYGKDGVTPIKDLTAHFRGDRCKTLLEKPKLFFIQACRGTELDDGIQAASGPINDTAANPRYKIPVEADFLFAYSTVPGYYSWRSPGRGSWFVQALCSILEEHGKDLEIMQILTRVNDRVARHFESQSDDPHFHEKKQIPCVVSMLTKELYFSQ
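Assay system: Uncleavable procaspase-7 mutant enzyme | Input: 2 µM procaspase-7 mutant as dispensed | Timing: 1 h compound preincubation, 2 h substrate cleavage, 25 °C | Repeats: One well per compound | Control set: DMSO wells as 0%, DMSO with 5 µM added PC-7 as 100% | Technique: Epi-absorbance of released pNA at 405 nm, two timepoints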
Starred values were filed as active, the others as inactive; / = no result shown. An excerpt weighted towards active compounds, which were near 2.6% of everything screened.

SMILES	procasp3 activ	PolyA inhibitor	AHR activator	procasp7 counter
Cc1cccc(NC(=O)CC2Nc3cccc4cccc(c34)NC2=O)c1 (stereo not drawn)	-8	3	75*	-10
COc1ccccc1NC(=S)NC(=O)Cc1ccccc1	-1	0	14	-5
CCc1nn2c(=O)c(S(=O)(=O)Nc3ccc(C(C)C)cc3)c(C)nc2s1	3	/	0	2
Cc1cc(N/N=C/c2ccccc2O)nc(N2CCOCC2)n1	2	0	7	6
COc1ccccc1/C(O)=C(\C#N)c1nc2ccccc2[nH]1	-5	2	48*	6
CCN(CC(=O)NCc1cccs1)C(=O)c1cccc(S(=O)(=O)Nc2ccccc2Cl)c1	12	10	2	-8
O=C(Cc1c[nH]c2ccccc12)N1CCc2ccccc21	-6	-29	75*	-9
Cc1ccc(C)c(NC(=O)C2CCN(S(=O)(=O)c3ccc4c(c3)NC(=O)CO4)CC2)c1	6	-3	4	12
COc1nc(Nc2cccc([N+](=O)[O-])c2)nc(OC)n1	3	-16	3	6
COc1ccc(Cl)cc1Nc1nc(-c2sc(NC(=O)c3ccccc3)nc2C)cs1	-11	0	95*	-23
CCOc1ccc(NC(=O)COC(=O)CNC(=O)c2ccc(-c3ccccc3)cc2)cc1	0	/	3	-12
Cc1[nH]c2ccccc2c1/C=C/c1nc2ccccc2c(=O)n1CCO	-14	4	52*	-2
COc1cccc(/C(N)=N/OC(=O)Cc2ccccc2[N+](=O)[O-])c1	8	6	60*	-4
O=C(N/N=C/c1ccc(Cl)cc1)Nc1ccccc1	-1	-27	67*	5
CCCSc1ccc2nc(NC(=O)OC)[nH]c2c1	-3	1	54*	11
CCOc1cccc(C(=O)Nc2cccc(C(=O)NCC(C)C)c2)c1	5	1	71*	-10
Cc1ccc(NCC(=O)N/N=C/c2cc3ccccc3nc2Cl)cc1	-2	-3	60*	-3
Cc1cc(C(=O)NCCCn2ccnc2)sc1-c1ccccc1	-3	-13	70*	-6
COC(=O)c1[nH]c2cc(OC)c(OC)cc2c1NC(=O)c1cccc(OC)c1	-6	19	62*	3
CCN(CC)P(=O)(c1ccccc1)c1c(C)nc2ccccn12 (stereo not drawn)	8	5	0	-3
Cc1cccc(NC(=O)Nc2ccncc2)c1	1	30	53*	-11
O=C(CSc1ccc(-c2cccnc2)nn1)N1CCCc2ccccc21	5	-14	48*	1
Cc1nn(-c2ccccc2)c(N2CCCC2)c1/C=N/NC(=O)c1cc(-c2cccnc2)nc2ccccc12	6	-10	26	13
COc1ccc(NC(=O)c2oc3ccccc3c2NC(=O)c2ccco2)c(OC)c1	1	1	45	10
COc1cccc(/C=N/NC(=O)C(=O)N/N=C/c2cccc(OC)c2OC)c1OC	-3	4	5	8
SMILES	procasp3 activ	PolyA inhibitor	AHR activator	procasp7 counter
Cc1ccc(NC(=O)c2nsc(Cl)c2Cl)cc1	-9	7	69*	-13
Cc1ccc(NC(=O)Nc2cccc(C)n2)c(C)c1	8	36	56*	7
O=C(Nc1ccc(Cl)cc1)Nc1nc(-c2ccccc2O)cs1	-2	-11	-1	13
CC(Nc1nc(-c2ccc(F)cc2)cs1)c1nc2cc(Cl)c(Cl)cc2n1CCCO (stereo not drawn)	-9	21	72*	-5
COc1ccc(C#Cc2c(-c3ccc(OC)cc3)oc3ccc(-c4ccc(OC)cc4)cc23)cc1	-2	1	1	-7
Cn1ncc(Br)c1C(=O)Nc1cccc(C(F)(F)F)c1	-1	10	71*	-11
O=C(CN1CCOCC1)Nc1ccc([N+](=O)[O-])cc1	0	18	-2	-3
O=C(/C=C/c1ccc2c(c1)OCO2)Nc1nncs1	2	2	89*	2
CN(C)C(=S)Nc1ccc2c(c1)OCO2	-20	-6	3	-27
COc1ccccc1-c1sc2cc3c(cc2c1C#Cc1cncn1C)OCO3	-2	/	65*	8
N#C/C(=C(/O)CCl)c1nc2c(s1)CCc1ccccc1-2	-14	-11	67*	-17
Cc1ccc(NC(=S)/N=C(\N)Nc2nc(C)c3ccccc3n2)cc1C	4	-18	48*	7
CNc1nc(Nc2ccc([N+](=O)[O-])cc2)nc(OCC(F)(F)F)n1	-2	6	62*	2
Oc1c(C=C2N=c3ccccc3=N2)sc(=S)n1C1CCCC1	4	-21	59*	-24
COc1ccccc1C(=O)NC(=O)COC(=O)C1CC2CCCC(C1)C2=O (stereo not drawn)	/	15	/	/
CCOc1cc2[nH]c(=S)n(Cc3ccc(C)o3)c(=O)c2cc1OCC	0	-2	65*	-1
CSc1nc(-c2ccccc2)nc(N2CCOCC2)c1C(C)=O	8	-12	69*	5
N#C/C(=C\c1cccc2ccccc12)c1nn(-c2ccccc2)c(N)c1C#N	-3	-3	56*	5
Cn1c(=O)c2[nH]c(-c3ccccc3O)nc2n(C)c1=O	0	-11	41	-7
CC(NC(=O)c1c(O)c2ccccc2[nH]c1=O)c1ccccc1 (stereo not drawn)	9	12	0	9
COC(=O)c1c(-c2cccnc2)csc1NC(=O)c1cc(C)on1	-3	-2	68*	-10
CCOC(=O)c1c(NC(=O)c2cccs2)sc(C)c1CC	-6	-29	7	-1
COc1ccc(N2CCN(C(=O)[C@@H]3CCCN3C3=NS(=O)(=O)c4ccccc43)CC2)cc1	-5	/	-1	1
O=C1CCCN1CCCNS(=O)(=O)c1ccc(F)c(F)c1	6	-13	-1	-4
COC(=O)c1cccc(NC(=O)Nc2ccccc2OC)c1	3	15	3	-12
SMILES	procasp3 activ	PolyA inhibitor	AHR activator	procasp7 counter
CCOC(=O)C1CCN(C(=O)COC(=O)/C=C/c2ccc([N+](=O)[O-])cc2)CC1	1	/	-1	4
O=C(Nc1ccc2c(c1)OCO2)c1cccs1	3	8	88*	9
Cn1c(N)c(C(=O)/C=C/c2ccccc2)c(=O)[nH]c1=O	-5	10	47*	3
Cc1nc(NCc2ccccc2)sc1C(=O)Nc1ccccc1	-13	-12	12	-4
Cc1cc(C)c(NC(=O)CNC(=O)COC(=O)/C=C/c2cccs2)c(C)c1	2	-2	4	4
O=C(Nc1ccc2c(c1)OCO2)c1ccc([N+](=O)[O-])cc1[N+](=O)[O-]	-7	12	72*	-13
CNC(=S)N/N=C/c1c(Cl)cccc1Cl	-5	4	-1	-6
Cc1cc(C)c(C#N)c(Sc2ccccc2N)n1	-8	-4	49*	-7
C=CCOc1cccc(/C=C/c2nc3ccccc3c(=O)[nH]2)c1	6	2	20	11
Cc1nn2c(NCCCn3ccnc3)cc(C(C)C)nc2c1-c1ccccc1	-6	9	48*	5

Compound activity: PubChem, several laboratories
